High-throughput results from PubChem BioAssay.
RORa activator: activators of human nuclear receptor RORA; activation, % at 10 µM; CHO-K1 Gal4-RORA LBD luciferase reporter, luminescence; percent increase over mock-subtracted basal signal; P35398; hit rate 1.5% among 65,000;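 active = activation above the mean of all tested compounds plus 3 SD, cut at about 49% in these data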
D1 allo mod: allosterically modulates the human D1 dopamine receptor; P21728; HEK293 D1, CRE-luciferase, dopamine EC30 potentiation; actives deviate in either direction; B-score at 10 µM; hit rate 5.9% among 58,000; AID 641;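 active = luminescence count or its row- and column-corrected plate score outside the 99.7% band of the plate's sample wells, on either side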
HEK293 NFkB inh: lowers PMA/ionomycin-induced NF-kB signal in HEK293 cells; HEK-293 NF-kB luciferase reporter, luminescence; inhibition, % at 3 µM; AID 465; hit rate 0.21% among 62,000;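 active = inhibition above the mean of all tested compounds plus 3 SD, cut at about 40% in these data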
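Reagent: PMA plus ionomycin mix as NF-kB-activating stimulus. Assay system: NF-kB luciferase reporter HEK-293 cells. Technique: luminescence from luciferase substrate reagent. Incubation: 1 h compound pre-incubation, 16 h PMA/ionomycin at 37 °C. Benchmarks: DMSO only as uninhibited control, 10 µM reference inhibitor as full inhibition. Repeats: tested once.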
SF-1 act: activators of human nuclear receptor SF-1; AID 522; CHO-K1 Gal4-SF-1 LBD luciferase reporter; % increase over DMSO SF-1-specific signal; hit rate 1.9% among 65,000; activation, % at 10 µM; Q13285;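 active = activation above the mean activation of all tested compounds plus 3 SD, cut at about 50% in these data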
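Material: Gal4–SF-1 LBD one-hybrid luciferase reporter in CHO-K1 cells | Amount: 4,000 cells per well | Compound dosing: 10 µM single point, 1% DMSO | Schedule: 20 h compound treatment, 37 °C | Measured by: SteadyLite luciferase luminescence | Evaluation: Percent activation versus DMSO | Control set: DMSO-treated SF-1-transfected cells as negative, DMSO-treated mock-transfected cells lacking SF-1 as background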
JNK3 inh: inhibitors of human JNK3 kinase | P53779 | purified JNK3 kinase activity, HTS | inhibition, % at 8 µM | hit rate 0.61% among 60,000; in the data active = inhibition above about 17%
Target sequence (P53779 whole entry, looked up): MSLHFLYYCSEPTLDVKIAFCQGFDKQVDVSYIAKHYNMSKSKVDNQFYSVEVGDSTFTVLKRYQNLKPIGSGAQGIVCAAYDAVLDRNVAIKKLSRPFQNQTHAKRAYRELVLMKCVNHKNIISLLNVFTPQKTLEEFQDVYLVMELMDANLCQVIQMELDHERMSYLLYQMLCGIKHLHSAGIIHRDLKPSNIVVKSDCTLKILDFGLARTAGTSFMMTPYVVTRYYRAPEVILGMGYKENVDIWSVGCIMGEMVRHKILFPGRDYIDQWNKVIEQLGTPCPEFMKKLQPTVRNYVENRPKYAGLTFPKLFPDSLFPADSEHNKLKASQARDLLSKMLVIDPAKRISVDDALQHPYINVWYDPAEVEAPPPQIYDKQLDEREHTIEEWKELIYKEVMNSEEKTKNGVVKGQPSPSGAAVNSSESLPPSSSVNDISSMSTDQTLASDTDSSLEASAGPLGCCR
D1 PAM confirm: confirmation of human D1 dopamine receptor allosteric modulators | shares compounds with D1 allo mod | HEK293 D1 CRE-luciferase, dopamine EC30 potentiation; hits give high values | luminescence at 10 µM | hit rate 88% among 2,200;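 active = luminescence in either of two replicates above the same-plate mean plus 3 SD of the low-dose dopamine control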
D1 no dopamine: activates D1 CRE-luciferase signal without dopamine present; shares compounds with D1 allo mod; HEK293 D1 CRE-luciferase, luminescence, no dopamine; hits give high values; luminescence at 10 µM; hit rate 0.8% among 1,900; AID 646; in the data active = luminescence above about 3900
Isoprot counter: isoproterenol response counter-screen activity for D1 modulators. shares compounds with D1 allo mod. HEK293 D1 CRE-luciferase, isoproterenol EC30 counter-screen. calls only at 10 µM. hit rate 63% among 2,200;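 active = luminescence in either replicate above plate mean of wells with a partly effective reference agonist dose plus 3 SD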;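 also: isoproterenol raises cAMP through native beta-adrenoceptor Gs so signal bypasses D1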
Numbers stand for hits; . = inactive; / = no result given; + = active, no number. Compounds with a hit are over-represented: about 7.9% of the library has one in this group of screens.

SMILES	RORa activator	D1 allo mod	HEK293 NFkB inh	SF-1 act	JNK3 inh	D1 PAM confirm	D1 no dopamine	Isoprot counter
CCCCSc1nc(C)c(CC(=O)OC)c(=O)[nH]1	.	.	.	.	.	/	/	/
Cc1nc2ccc(CCO)cc2s1	.	6.36	.	.	.	7448	.	.
COC(=O)c1ccc(CS(=O)(=O)c2ccccc2C)o1	.	4.6	.	.	.	.	.	.
COc1nc(C#N)nc(N(C)C)n1	.	.	.	.	.	/	/	/
COc1cc(C(=O)N2CCC(c3nc(-c4cccnc4)no3)CC2)cc(OC)c1OC	.	.	.	.	.	/	/	/
Cc1nc(NS(=O)(=O)c2ccccc2)sc1NC(=O)OC(C)C	.	2.4	/	.	.	.	/	.
N#Cc1cc2c(nc1SCC(=O)N1CCCCC1)CCCCC2	.	3.8	.	.	.	10608	/	+
CC(=O)Nc1ccc(S(=O)(=O)/N=C2\SCCN2S(=O)(=O)c2ccc(NC(C)=O)cc2)cc1	.	.	.	.	.	/	/	/
COc1ccc2c3c(cccc13)NN=C2C	.	.	.	.	.	/	/	/
Cc1nonc1NC(=O)c1ccc(Cl)c(S(=O)(=O)N2CCCCC2)c1	.	.	.	.	.	/	/	/
COc1cc2c(C)nc3onc(-c4ccccc4)c3c2cc1OC	.	.	.	.	.	/	/	/
CC(C)CN(C(=O)c1ccc(=O)n(C)n1)c1nc2ccccc2s1	.	.	.	.	.	/	/	/
COC(=O)CCC(=O)c1oc2ccc(Br)cc2c1N	.	.	.	.	.	/	/	/
CCCCCn1c(SCCc2ccccc2)nc2c1c(=O)[nH]c(=O)n2C	.	5.52	.	.	.	12580	.	+
CCc1nnc(SCc2cn3c(C)cc(C)nc3n2)n1N	.	.	.	.	.	/	/	/
COc1ccc(OC)c2c(C)cc(NCCN3CCOCC3)nc12	.	.	.	.	.	/	/	/
COc1ccc(-c2nc(C#N)c(N3CCOCC3)o2)cc1OC	.	3.2	.	.	.	11200	.	+
Cc1cc(C(=O)NC(C)c2ccncc2)cs1 (stereo not given)	.	.	.	.	.	/	/	/
Cc1ccc(C(CC(=O)N2CCOCC2)c2ccco2)cc1 (stereo not given)	.	.	.	.	.	/	/	/
Cn1c(=O)c2c(ncn2CCN(CCO)Cc2ccccc2)n(C)c1=O	.	.	.	.	.	/	/	/
COc1cccc(-c2nnc(SCC(=O)Nc3cc(C)on3)o2)c1	.	5.69	.	.	.	6316	.	.
O=C(c1ccco1)N1CCN(S(=O)(=O)c2ccc3c(c2)CCN3C(=O)C2CCC2)CC1	.	2.6	.	.	.	11588	.	+
CCOc1ccc(Nc2oc(-c3cccs3)nc2C#N)cc1	.	5.84	.	.	.	11044	.	+
O=C(NCCN1C(=O)C2C3C=CC(C3)C2C1=O)Nc1ccccc1 (stereo not given)	.	.	.	.	.	/	/	/
N#Cc1cc2c(nc1SCC(=O)Nc1sc3c(c1C#N)CCC3)CCCCC2	.	6	.	.	.	10448	.	+
SMILES	RORa activator	D1 allo mod	HEK293 NFkB inh	SF-1 act	JNK3 inh	D1 PAM confirm	D1 no dopamine	Isoprot counter
Cc1noc(C)c1CSc1cc(C)c2ccccc2n1	.	.	.	.	.	/	/	/
COc1ccc2nc(SCC(=O)N3CCCCCC3)c(C#N)cc2c1	.	3.5	.	.	.	10688	.	.
Cc1ccc(C2Nc3ccccc3C(=O)N2Cc2ccco2)cc1 (stereo not given)	.	.	.	.	.	/	/	/
Cc1ccc(NC(=O)CSc2nnc(Cn3cnc4ccccc43)o2)cc1	.	/	.	.	.	/	/	/
CCOC(=O)C1CCCCN1Cc1cc(Cl)ccc1O (stereo not given)	/	4	/	/	/	8896	/	+
COCCN1Cc2cccc(C(=O)NCc3ccccn3)c2C1=O	.	.	.	.	.	/	/	/
O=C(C1CCC1)N1CCc2cc(S(=O)(=O)N3CCN(c4ccccn4)CC3)ccc21	.	6.1	.	.	.	10104	/	+
COc1ccc(-c2cnnn2-c2ccc(N)cc2)cc1OC	.	11	.	.	.	19800	.	+
O=C(C1CC1)N1CCc2cc(S(=O)(=O)N(CCO)Cc3ccccc3)ccc21	.	4.2	.	.	.	15244	.	+
N#Cc1nc(-c2cccs2)oc1NCc1ccccc1Cl	.	/	/	.	.	/	/	/
COc1ccc(-c2nc(C#N)c(NCC3CCCO3)o2)cc1OC (stereo not given)	53	3.8	.	.	.	8472	.	+
C=CCOc1nc2c(c(=O)n(C)c(=O)n2C)n1Cc1c(Cl)cccc1Cl	.	.	/	.	.	/	/	/
COCCNc1oc(-c2ccc(F)cc2)nc1C#N	.	/	/	.	.	/	/	/
CCOCCn1c(SCCc2ccccc2)nc2c1c(=O)[nH]c(=O)n2C	.	.	.	.	.	/	/	/
O=C(OCC#CCSc1nnc(-c2ccc(Br)cc2)o1)c1ccco1	.	4.77	.	.	.	7080	.	.
O=S(=O)(NC1CCCC1)c1cccc(S(=O)(=O)N2CCC(n3nnc4ccccc43)CC2)c1	.	.	.	.	.	/	/	/
COC(=O)c1ccc(OCC(O)CN2C(=O)NC(C)(C)C2=O)cc1 (stereo not given)	.	5.8	.	.	.	6500	/	.
Cc1cc(-n2nc(C)cc2C)nc(NS(=O)(=O)c2ccccc2)n1	.	3.8	.	.	/	10456	.	.
Cc1cc(=O)c2n(Cc3ccc(Cl)cc3)nc[n+]2[nH]1	.	4.7	.	.	.	8876	.	.
CCOc1ccc(Nc2oc(-c3ccco3)nc2C#N)cc1	.	4.02	.	.	.	19668	.	+
C/C=C/Cn1c(SCCCc2ccccc2)nc2c1c(=O)[nH]c(=O)n2C	.	6.29	.	.	.	8184	.	.
CCOc1ccc(-c2nc(C#N)c(NCC(C)C)o2)cc1	.	/	/	.	.	/	/	/
CCOC(=O)c1c(C)oc2ccc(OCC(=O)C(C)(C)C)cc12	.	.	/	.	.	/	/	/
Brc1ccc(-c2nnc(-c3ccco3)o2)cc1	.	.	.	.	.	/	/	/
O=C(CSc1ncnc2c1nnn2Cc1ccccc1F)N1CCN(c2ccccc2)CC1	.	/	.	.	/	/	/	/
COc1cc(OC)c(NC2=NCCCCC2)cc1Cl	.	.	.	.	.	/	/	/
COc1ccc(S(=O)(=O)N2CCCC(C(=O)NCc3ccco3)C2)cc1Cl (stereo not given)	.	.	.	.	.	/	/	/
CCn1c(SCC(=O)OC)nc2sc3c(c2c1=O)CCC3	/	16	/	/	/	16808	.	+
Cc1cc(N2CCC(C)CC2)nc(-n2nc(C)cc2C)n1	.	.	.	.	.	/	/	/
